The values below come from ChEMBL document CHEMBL1148789, “Synthesis and biological activities of new checkpoint kinase 1 inhibitors structurally related to granulatimide” (J Med Chem, 2007).

The structures appear in SMILES notation. The source made the active and inactive calls. The calls are words filed in the database; no cut-off is given here.

Assay [1] has as its target T1, Proto-oncogene tyrosine-protein kinase Src (Homo sapiens, UniProt P12931). The assay can be described thus: Inhibition of Src. In a few lines:
(§1)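 Started by adding cosubstrate (40 µM ATP stock with [33P]γ-ATP); 20 min at 30 °C. Stopped with 0.85% orthophosphoric acid, filtered on phosphocellulose, washed, then scintillation counted. Percent inhibition at 10 µM; IC50 reported.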

Assay [2] addresses T2, Serine/threonine-protein kinase Chk1 (Homo sapiens) (UniProt O14757).
T2 sequence (whole entry): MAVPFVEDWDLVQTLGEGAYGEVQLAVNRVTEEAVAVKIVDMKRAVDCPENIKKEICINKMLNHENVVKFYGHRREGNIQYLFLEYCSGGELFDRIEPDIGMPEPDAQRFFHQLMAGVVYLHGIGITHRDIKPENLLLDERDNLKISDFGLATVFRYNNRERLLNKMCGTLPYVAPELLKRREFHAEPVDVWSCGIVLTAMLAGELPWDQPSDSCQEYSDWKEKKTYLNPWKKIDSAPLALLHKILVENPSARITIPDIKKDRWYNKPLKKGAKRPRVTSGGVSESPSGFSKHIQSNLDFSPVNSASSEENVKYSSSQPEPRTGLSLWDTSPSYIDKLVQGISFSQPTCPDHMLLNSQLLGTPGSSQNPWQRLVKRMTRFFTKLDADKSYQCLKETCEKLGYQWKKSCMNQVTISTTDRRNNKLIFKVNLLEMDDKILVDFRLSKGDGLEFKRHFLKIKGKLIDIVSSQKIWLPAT
The assay can be described thus: Inhibition of human Chk1 expressed in Sf9 cells at 10 uM. An outline of the steps: (§2)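 Full-length human Chk1 with an N-terminal GST tag, purified from baculovirus-infected Sf9 cells or purchased. Stopped with orthophosphoric acid and captured on phosphocellulose filters for scintillation counting. Percent inhibition at 10 µM; IC50 from 12 concentrations over 6 logs, duplicate points averaged.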

Assay [3] addresses T3, Serine/threonine-protein kinase Chk1 (Homo sapiens, UniProt O14757).
T3 sequence (O14757 whole entry): T2 sequence (whole entry)
Briefly: Inhibition of human Chk1 expressed in Sf9 cells. An outline of the steps:
as §2

In assay [4] the test system is HCT-116. The assay can be described thus: Antiproliferative activity against human HCT116 cells […] by microculture tetrazolium assay. In kind it is functional, cell-based. In a few lines: (§3)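 Human HCT116, human HT29 and murine L1210 tumour cells grown in RPMI 1640 with 10% fetal calf serum, 2 mM L-glutamine, penicillin/streptomycin and 10 mM HEPES pH 7.4. Compounds were taken from 10^-2 M DMSO stocks, diluted 1/100 in RPMI, and cells were exposed continuously to graded concentrations for four doubling times. MTT was added for 4 h at 37 °C and the formazan dissolved in DMSO. IC50 is the concentration lowering optical density 50% versus untreated cells.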

Assay [5] concerns HT-29. The assay can be described thus: Antiproliferative activity against human HT29 cells […] by microculture tetrazolium assay. In kind it is functional, cell-based. In a few lines: as §3
Assay [6] addresses T1, Proto-oncogene tyrosine-protein kinase Src. Briefly: Inhibition of Src at 10 uM. In a few lines:
as §1

The test system of assay [7] is L1210. Briefly: Antiproliferative activity against mouse L1210 cells after four doubling times by microculture tetrazolium assay.
Assay [8] concerns the target Casein kinase II subunit alpha (Homo sapiens) (UniProt P68400). The assay can be described thus: Residual activity of CK2 at 1 uM.
The species entered for assay [9] is Homo sapiens. Briefly: Residual activity of PKA at 1 uM.
For assay [10], the target named is T2, Serine/threonine-protein kinase Chk1 (Homo sapiens). The assay can be described thus: Residual activity of Chk1 at 1 uM.
Assay [11] concerns the target RAF proto-oncogene serine/threonine-protein kinase (Homo sapiens) (UniProt P04049). Briefly: Residual activity of cRAF at 1 uM.
The target of assay [12] is Dual specificity mitogen-activated protein kinase kinase 1 (Homo sapiens) (UniProt Q02750). The assay can be described thus: Residual activity of MEK1 at 1 uM.
Dual specificity mitogen-activated protein kinase kinase 1 (Homo sapiens), sequence (Q02750 whole entry): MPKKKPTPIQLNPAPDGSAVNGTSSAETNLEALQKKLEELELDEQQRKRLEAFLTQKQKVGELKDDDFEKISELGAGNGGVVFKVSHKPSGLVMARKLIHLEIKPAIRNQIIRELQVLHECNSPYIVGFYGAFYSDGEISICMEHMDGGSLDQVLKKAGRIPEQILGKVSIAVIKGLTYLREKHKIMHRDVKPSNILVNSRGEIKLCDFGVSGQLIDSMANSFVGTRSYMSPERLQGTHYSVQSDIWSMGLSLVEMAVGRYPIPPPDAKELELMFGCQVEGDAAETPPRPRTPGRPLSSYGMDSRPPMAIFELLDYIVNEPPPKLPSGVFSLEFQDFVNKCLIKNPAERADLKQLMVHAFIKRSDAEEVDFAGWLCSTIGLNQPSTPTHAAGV
Assay [13] is filed under the species Homo sapiens. The assay can be described thus: Residual activity of CaMKII at 1 uM.
For assay [14], the target named is Ribosomal protein S6 kinase beta-1 (Homo sapiens) (UniProt P23443). Briefly: Residual activity of p70S6K at 1 uM.
Ribosomal protein S6 kinase beta-1 (Homo sapiens), sequence (P23443 whole entry, looked up): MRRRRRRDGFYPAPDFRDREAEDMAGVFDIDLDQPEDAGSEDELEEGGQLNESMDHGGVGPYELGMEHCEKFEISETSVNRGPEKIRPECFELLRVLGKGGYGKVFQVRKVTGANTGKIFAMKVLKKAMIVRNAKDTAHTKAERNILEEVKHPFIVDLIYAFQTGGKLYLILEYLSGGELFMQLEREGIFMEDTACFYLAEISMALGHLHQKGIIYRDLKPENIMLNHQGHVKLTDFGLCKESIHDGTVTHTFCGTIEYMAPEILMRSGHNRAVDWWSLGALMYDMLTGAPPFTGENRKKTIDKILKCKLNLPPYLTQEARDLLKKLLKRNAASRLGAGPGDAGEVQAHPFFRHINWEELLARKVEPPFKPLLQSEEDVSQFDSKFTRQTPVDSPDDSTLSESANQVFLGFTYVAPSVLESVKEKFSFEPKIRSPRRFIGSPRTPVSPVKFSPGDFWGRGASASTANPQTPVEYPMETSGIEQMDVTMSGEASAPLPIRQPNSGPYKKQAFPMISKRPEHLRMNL
Assay [15] concerns the target Cyclin-dependent kinase 5/CDK5 activator 1 (Homo sapiens) (UniProt Q00535+Q15078). The assay can be described thus: Residual activity of CDK5/p25 at 1 uM.
Assay [16] has as its target MAP kinase-activated protein kinase 2 (Homo sapiens) (UniProt P49137). The assay can be described thus: Residual activity of MAPKAPK2 at 1 uM.
The species named for assay [17] is Homo sapiens. Briefly: Residual activity of CDK1/cyclin B at 1 uM.
Assay [18] is filed under the species Homo sapiens. Briefly: Residual activity of CDK7/cyclin H at 1 uM.
The target in assay [19] is Mitogen-activated protein kinase 1 (Homo sapiens) (UniProt P28482). The assay can be described thus: Inhibition of MAPK1 at 1 uM; values are per cent of control.
Mitogen-activated protein kinase 1 (Homo sapiens), sequence (P28482 whole entry): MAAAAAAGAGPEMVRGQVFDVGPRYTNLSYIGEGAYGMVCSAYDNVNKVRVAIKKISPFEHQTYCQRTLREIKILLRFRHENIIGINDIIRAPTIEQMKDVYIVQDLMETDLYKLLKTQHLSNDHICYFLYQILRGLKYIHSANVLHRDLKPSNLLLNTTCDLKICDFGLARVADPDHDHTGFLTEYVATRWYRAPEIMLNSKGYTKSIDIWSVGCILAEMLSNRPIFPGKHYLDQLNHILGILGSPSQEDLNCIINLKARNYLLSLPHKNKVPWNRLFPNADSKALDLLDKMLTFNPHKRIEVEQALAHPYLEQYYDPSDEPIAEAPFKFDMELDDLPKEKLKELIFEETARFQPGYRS
Assay [20] addresses RAC-alpha serine/threonine-protein kinase (Homo sapiens) (UniProt P31749). Briefly: Inhibition of PKBalpha at 1 uM; values are per cent of control.
In assay [21] the target is Protein kinase C alpha type (Homo sapiens) (UniProt P17252). Briefly: Inhibition of PKCalpha at 1 uM; values are per cent of control.
For assay [22], the target named is Casein kinase I isoform delta (Homo sapiens) (UniProt P48730). The assay can be described thus: Inhibition of CK1delta at 1 uM; values are per cent of control.
Casein kinase I isoform delta (Homo sapiens), sequence (P48730 whole entry, looked up, canonical isoform): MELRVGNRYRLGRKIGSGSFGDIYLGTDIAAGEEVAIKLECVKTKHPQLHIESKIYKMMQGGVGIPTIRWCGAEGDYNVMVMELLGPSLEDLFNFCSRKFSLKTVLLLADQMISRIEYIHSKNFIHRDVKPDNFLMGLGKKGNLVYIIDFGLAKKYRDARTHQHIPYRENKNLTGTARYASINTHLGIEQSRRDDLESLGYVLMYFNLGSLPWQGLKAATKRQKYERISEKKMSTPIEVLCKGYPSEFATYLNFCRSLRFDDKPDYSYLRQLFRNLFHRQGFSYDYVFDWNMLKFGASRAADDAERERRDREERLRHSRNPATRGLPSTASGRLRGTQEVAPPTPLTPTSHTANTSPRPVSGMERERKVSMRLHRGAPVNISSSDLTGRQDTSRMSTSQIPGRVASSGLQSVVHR
For assay [23], the target named is Glycogen synthase kinase-3 beta (Homo sapiens) (UniProt P49841). The assay can be described thus: Inhibition of GSK3-beta at 1 uM; values are per cent of control.
Glycogen synthase kinase-3 beta (Homo sapiens), sequence (P49841 whole entry, looked up): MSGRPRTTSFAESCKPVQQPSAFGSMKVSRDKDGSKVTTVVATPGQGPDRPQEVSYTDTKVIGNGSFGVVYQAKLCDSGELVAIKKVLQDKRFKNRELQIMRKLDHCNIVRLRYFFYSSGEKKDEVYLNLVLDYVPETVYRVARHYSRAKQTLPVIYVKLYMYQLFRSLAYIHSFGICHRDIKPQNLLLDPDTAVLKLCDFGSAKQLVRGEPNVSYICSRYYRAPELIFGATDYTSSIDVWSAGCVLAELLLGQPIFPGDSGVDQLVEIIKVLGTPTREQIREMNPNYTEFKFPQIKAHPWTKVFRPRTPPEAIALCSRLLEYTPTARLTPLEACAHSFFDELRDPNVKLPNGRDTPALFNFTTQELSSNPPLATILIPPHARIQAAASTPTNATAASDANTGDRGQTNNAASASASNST
The target of assay [24] is Glycogen synthase kinase-3 alpha (Homo sapiens) (UniProt P49840). The assay can be described thus: Inhibition of GSK3-alpha at 1 uM; values are per cent of control.
Glycogen synthase kinase-3 alpha (Homo sapiens), sequence (P49840 2-483 limits assumed): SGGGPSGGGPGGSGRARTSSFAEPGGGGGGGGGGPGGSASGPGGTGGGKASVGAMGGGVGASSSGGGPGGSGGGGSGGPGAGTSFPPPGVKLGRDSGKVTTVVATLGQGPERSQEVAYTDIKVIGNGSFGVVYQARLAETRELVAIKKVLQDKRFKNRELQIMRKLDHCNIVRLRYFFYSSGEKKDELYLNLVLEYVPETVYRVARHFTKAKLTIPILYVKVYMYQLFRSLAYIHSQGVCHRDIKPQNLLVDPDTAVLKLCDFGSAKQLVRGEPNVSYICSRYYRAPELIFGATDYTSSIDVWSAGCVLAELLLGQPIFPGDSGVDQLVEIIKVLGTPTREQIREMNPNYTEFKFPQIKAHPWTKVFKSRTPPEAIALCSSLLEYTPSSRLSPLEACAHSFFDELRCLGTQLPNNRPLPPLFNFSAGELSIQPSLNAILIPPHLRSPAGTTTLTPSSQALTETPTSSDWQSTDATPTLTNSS
The species named for assay [25] is Homo sapiens. The assay can be described thus: Inhibition of CDK2/cyclin A at 1 uM; values are per cent of control.
Assay [26] has as its target CDK9/cyclin T1 (Homo sapiens) (UniProt O60563+P50750). The assay can be described thus: Inhibition of CDK9/cyclin T1 at 1 uM; values are per cent of control.

T1 sequence (P12931 2-536 limits assumed): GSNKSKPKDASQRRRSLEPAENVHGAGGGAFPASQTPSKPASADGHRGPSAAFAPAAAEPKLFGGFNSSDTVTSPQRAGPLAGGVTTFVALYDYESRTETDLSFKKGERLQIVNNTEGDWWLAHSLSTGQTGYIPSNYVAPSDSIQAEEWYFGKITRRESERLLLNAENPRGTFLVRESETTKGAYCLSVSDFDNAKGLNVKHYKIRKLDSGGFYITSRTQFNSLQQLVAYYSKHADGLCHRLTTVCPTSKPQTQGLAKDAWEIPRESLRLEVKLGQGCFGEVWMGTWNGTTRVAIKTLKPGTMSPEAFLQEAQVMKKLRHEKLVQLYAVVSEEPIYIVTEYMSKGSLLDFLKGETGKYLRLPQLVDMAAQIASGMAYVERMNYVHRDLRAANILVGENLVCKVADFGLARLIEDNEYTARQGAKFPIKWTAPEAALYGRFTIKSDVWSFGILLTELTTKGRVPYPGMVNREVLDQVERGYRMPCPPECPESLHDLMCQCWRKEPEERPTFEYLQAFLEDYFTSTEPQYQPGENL
Casein kinase II subunit alpha (Homo sapiens), sequence (P68400 whole entry, looked up): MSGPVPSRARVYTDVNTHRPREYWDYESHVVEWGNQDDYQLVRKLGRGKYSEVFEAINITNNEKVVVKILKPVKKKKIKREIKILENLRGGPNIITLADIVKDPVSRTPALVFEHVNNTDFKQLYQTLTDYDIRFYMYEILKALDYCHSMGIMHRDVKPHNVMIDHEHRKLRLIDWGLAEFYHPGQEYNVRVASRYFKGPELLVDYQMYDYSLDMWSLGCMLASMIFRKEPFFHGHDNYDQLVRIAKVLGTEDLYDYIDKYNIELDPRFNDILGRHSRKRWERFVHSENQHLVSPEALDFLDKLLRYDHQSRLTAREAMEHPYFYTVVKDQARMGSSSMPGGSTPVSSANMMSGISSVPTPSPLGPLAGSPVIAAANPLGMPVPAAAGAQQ
MAP kinase-activated protein kinase 2 (Homo sapiens), sequence (P49137 whole entry, looked up): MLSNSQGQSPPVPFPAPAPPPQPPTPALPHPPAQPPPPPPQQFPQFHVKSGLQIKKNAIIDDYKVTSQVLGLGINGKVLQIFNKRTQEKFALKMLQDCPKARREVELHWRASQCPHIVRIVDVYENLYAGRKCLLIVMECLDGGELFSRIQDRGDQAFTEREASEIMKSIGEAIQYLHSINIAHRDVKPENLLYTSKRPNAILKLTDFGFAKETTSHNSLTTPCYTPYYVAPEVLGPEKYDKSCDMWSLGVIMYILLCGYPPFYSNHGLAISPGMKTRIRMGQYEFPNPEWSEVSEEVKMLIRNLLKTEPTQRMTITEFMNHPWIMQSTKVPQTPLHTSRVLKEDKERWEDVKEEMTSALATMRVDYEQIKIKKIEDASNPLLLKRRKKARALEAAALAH

The term IC50 denotes the concentration at which inhibition is half-maximal. Low readings indicate inhibition by little substance, high ones a need for much substance. The inhibition is the drop in the measured response relative to a control, in per cent. The low end stands for little suppression, the high end for strong suppression. As for `O=C1NC(=O)c2c1c1c(O)ccc(O)c1c1[nH]c3ccc(O)cc3c21`, the half-inhibitory concentration (IC50) is 5.4 µM in assay [1]; 0.023 µM in [3]; 2.7 µM in assay [4]; 26.4 µM in [5]; 1.4 µM in assay [7]. Also, the inhibition in assay [2] is 94%; in assay [6] it was 83.5%.
In assay [2], `CC(C)(C)C(=O)Oc1ccc(O)c2c3c(c4c5ccccc5[nH]c4c12)C(=O)NC3=O` registered an inhibition of 66%. For the same compound, the half-inhibitory concentration (IC50) was found to be 3.7 µM in assay [3], 8.76 µM in assay [4] and 7.28 µM in assay [5].
With `O=C1NC(=O)c2c1c1c(O)ccc(O)c1c1[nH]c3ccccc3c21`, the inhibition in assay [2] is 96%; in assay [6], 2.5%. The compound further showed an IC50 in assay [3] of 0.311 µM.
Take `O=c1[nH]c(=O)c2c1c1[nH]c3ccccc3c1c1c(=O)[nH]c(=O)c21` [BIS-IMIDE A]: the inhibition in assay [2] is 94.4%. Moreover, half-maximal inhibition in [3] (IC50) was put at 0.02 µM. The result in assay [6] was inactive.
`O=C1CCc2c1c1c(c3c2[nH]c2ccccc23)C(=O)NC1=O` returned an inhibition in assay [2] of 72%. For the same compound, the half-maximal inhibitory concentration (IC50) in [3] was found to be 0.043 µM; in assay [4] it was 9.7 µM; in [5], 16.1 µM; in assay [7], 58.4 µM. Also, the result in assay [6] was inactive.
Turning to `O=C1NC(=O)c2c1c1c(c3[nH]c4ccccc4c23)C(=O)CCC1`, the inhibition in assay [2] came to 15.3%; in assay [6], 8.5%. For the same compound, the half-maximal inhibitory concentration (IC50) amounted to 1.1 µM in [4] and 15.5 µM in assay [5].
The compound `Cc1ccc2[nH]c3c4c(OS(=O)(=O)O)ccc(O)c4c4c(c3c2c1)C(=O)NC4=O` returned an inhibition in [2] of 70%. The IC50 in assay [3] is 0.893 µM; in assay [4], above 40 µM; in assay [5], 50 µM.
The corresponding values for `O=C1NC(=O)c2c1c1c(O)ccc(OS(=O)(=O)O)c1c1[nH]c3ccccc3c21` are 62%, 1.79 µM, above 50 µM and 46 µM.
In [2], `Cc1ccc2[nH]c3c4c(O)ccc(O)c4c4c(c3c2c1)C(=O)NC4=O` came in with an inhibition of 99%. Further, the IC50 was found to be 0.161 µM in assay [3], 1.6 µM in assay [4] and 3.8 µM in assay [5]. In addition, the residual activity is 108% in assay [8]; 117% in [9]; 12% in assay [10]; 93% in assay [11]; 96% in [12]; 34% in assay [13]. Further, the residual activity in [14] stood at 42%; in assay [15] it was 28%; in assay [16], 57%; in [17] it was 86%; in assay [18], 90%; in [19], 95%. In addition, the residual activity in assay [20] was 87%; in assay [21], 102%; in assay [22] it was 100%; in assay [23], 60%; in assay [24], 32%; in assay [25], 69%. Further, the residual activity in assay [26] was found to be 117%.
In assay [2], `O=c1ccc(=O)c2c1c1[nH]c3ccccc3c1c1c(=O)[nH]c(=O)c21` registered an inhibition of 86%. The compound also registered a 50% inhibitory concentration (IC50) in assay [3] of 0.269 µM.
Take `O=C1NC(=O)c2c1c1c(O)cccc1c1[nH]c3ccccc3c21`: the inhibition in [2] came to 93%; in assay [6], 35%. The IC50 was found to be 0.904 µM in [3], 17.5 µM in [4] and 46.4 µM in [5].
As to `O=c1ccc(=O)c2c1c1[nH]c3ccc(O)cc3c1c1c(=O)[nH]c(=O)c21`, the inhibition was determined as 95% in [2] and 63% in [6]. Besides, the IC50 in [3] was found to be 0.027 µM; in assay [4] it was 15.4 µM; in assay [5], 50.6 µM; in assay [7], 8.4 µM. The residual activity was 92% in assay [8]; 103% in assay [9]; 22% in assay [10]; 102% in assay [11]; 98% in [12]; 40% in assay [13]. Moreover, the residual activity in assay [14] stood at 27%; in [15], 33%; in [16] it was 73%; in assay [17] it was 85%; in assay [18] it was 87%; in [19], 77%. In addition, the residual activity in assay [20] was determined as 87%; in assay [21] it was 66%; in assay [22] it was 16%; in [23], 19%; in assay [24], 3%; in assay [25], 62%. Further, in assay [26], the residual activity was determined as 61%.
Take `Cc1ccc2[nH]c3c4c(=O)ccc(=O)c4c4c(=O)[nH]c(=O)c4c3c2c1`: the inhibition in assay [2] was 86%; in assay [6] it was 52.5%. Besides, the 50% inhibitory concentration (IC50) is 0.107 µM in assay [3], 0.7 µM in [4] and 20.6 µM in assay [5].
On to `O=C1NC(=O)c2c1c1[nH]cnc1c1[nH]c3ccccc3c21` [GRANULATIMIDE], for which the values for the IC50 in assay [1] and in assay [3] were 0.35 µM and 0.081 µM, respectively. The compound further gave an inhibition in assay [6] of 58%.
